Among the data in ChEMBL document CHEMBL2016533, “Paviosides A-H, eight new oleane type saponins from Aesculus pavia with cytotoxic activity” (Bioorg Med Chem, 2012) are IC50 values, retold here.

One experiment deals with J774. In words: Cytotoxicity against mouse J774 cells after 72 hrs by MTT assay. Format: functional, cell-based. To be noted: J774, 72 h. The method, boiled down: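 J774 murine monocyte/macrophage cells are kept in suspension in stirred bottles (37 °C, DMEM, 10% FBS, 25 mM HEPES, 2 mM glutamine), then plated and allowed 2 h to adhere (37 °C, 5% CO2). Medium is refreshed, 1.2 v/v serial dilutions are added, and cells incubate 72 h. MTT (5 mg/mL) is added for 3 h, then solubilized in 50% DMF/20% SDS, pH 4.5. % dead cells = 100 − (OD treated/OD control)×100.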
On the technique in general: Tetrazolium assays rely on reduction of a dye to a coloured formazan, in cell work by metabolically active cells.

The subject of another experiment is WEHI-164. Briefly: Cytotoxicity against mouse WEHI164 cells after 72 hrs by MTT assay. To be noted: WEHI-164, 72 h. Format: functional, cell-based. The method in brief: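 WEHI 164 murine fibrosarcoma cells are kept adherent (DMEM, 10% heat-inactivated FBS, 25 mM HEPES), then plated and allowed 2 h to adhere (37 °C, 5% CO2). Medium is refreshed, 1.2 v/v serial dilutions are added, and cells incubate 72 h. MTT (5 mg/mL) is added for 3 h, then solubilized in 50% DMF/20% SDS, pH 4.5. % dead cells = 100 − (OD treated/OD control)×100.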

Values after ≈ are worked out from the molar mass of the structure shown.

Broadly, the IC50 is the concentration that inhibits the measured activity by half. As for `C/C=C(\C)C(=O)O[C@H]1[C@H](OC(C)=O)[C@]2(CO)[C@H](O)C[C@]3(C)C(=CC[C@@H]4[C@@]5(C)CC[C@H](O[C@@H]6O[C@H](C(=O)O)[C@@H](O[C@@H]7O[C@H](CO)[C@@H](O)[C@H](O)[C@H]7O)[C@H](O)[C@H]6O[C@@H]6OC[C@@H](O)[C@H](O)[C@H]6O)C(C)(C)[C@@H]5CC[C@]43C)[C@@H]2CC1(C)C` [PAVIOSIDEA], the half-maximal inhibitory concentration (IC50) is 5.7 µg/mL (≈ 5.25 µM) with J774 and 4.8 µg/mL (≈ 4.42 µM) in the experiment on WEHI-164.

As for `C/C=C(/C)C(=O)O[C@H]1[C@H](OC(C)=O)[C@]2(CO)[C@H](O)C[C@]3(C)C(=CC[C@@H]4[C@@]5(C)CC[C@H](O[C@@H]6O[C@H](C(=O)O)[C@@H](O[C@@H]7O[C@H](CO)[C@@H](O)[C@H](O)[C@H]7O)[C@H](O)[C@H]6O[C@@H]6OC[C@@H](O)[C@H](O)[C@H]6O)C(C)(C)[C@@H]5CC[C@]43C)[C@@H]2CC1(C)C` [PAVIOSIDEB], the figures for the IC50 in the experiment on J774 and in the experiment with WEHI-164 were 5.1 µg/mL (≈ 4.7 µM) and 4.9 µg/mL (≈ 4.52 µM), respectively.

As to `C/C=C(\C)C(=O)O[C@H]1[C@H](OC(C)=O)[C@]2(CO)[C@H](O)C[C@]3(C)C(=CC[C@@H]4[C@@]5(C)CC[C@H](O[C@@H]6O[C@H](C(=O)O)[C@@H](O[C@@H]7O[C@H](CO)[C@H](O)[C@H](O)[C@H]7O)[C@H](O)[C@H]6O[C@@H]6OC[C@@H](O)[C@H](O)[C@H]6O)C(C)(C)[C@@H]5CC[C@]43C)[C@@H]2CC1(C)C` [PAVIOSIDEC], the results for the IC50 in the experiment with J774 and with WEHI-164 were 5.7 µg/mL (≈ 5.25 µM) and 6.5 µg/mL (≈ 5.99 µM), respectively.

As for `C/C=C(/C)C(=O)O[C@H]1[C@H](OC(C)=O)[C@]2(CO)[C@H](O)C[C@]3(C)C(=CC[C@@H]4[C@@]5(C)CC[C@H](O[C@@H]6O[C@H](C(=O)O)[C@@H](O[C@@H]7O[C@H](CO)[C@H](O)[C@H](O)[C@H]7O)[C@H](O)[C@H]6O[C@@H]6OC[C@@H](O)[C@H](O)[C@H]6O)C(C)(C)[C@@H]5CC[C@]43C)[C@@H]2CC1(C)C` [PAVIOSIDED], the values for the half-maximal inhibitory concentration (IC50) with J774 and in the experiment with WEHI-164 were 6.6 µg/mL (≈ 6.08 µM) and 7.1 µg/mL (≈ 6.54 µM), respectively.

For `C/C=C(\C)C(=O)O[C@H]1[C@H](OC(C)=O)[C@]2(CO)[C@H](O)C[C@]3(C)C(=CC[C@@H]4[C@@]5(C)CC[C@H](O[C@@H]6O[C@H](C(=O)O)[C@@H](O[C@@H]7OC[C@@H](O)[C@H](O)[C@H]7O)[C@H](O)[C@H]6O[C@@H]6OC[C@@H](O)[C@H](O)[C@H]6O)C(C)(C)[C@@H]5CC[C@]43C)[C@@H]2CC1(C)C` [PAVIOSIDEE], the figures for the IC50 in the experiment with J774 and with WEHI-164 were 2.9 µg/mL (≈ 2.75 µM) and 2.1 µg/mL (≈ 1.99 µM), respectively.

Take `C/C=C(/C)C(=O)O[C@H]1[C@H](OC(C)=O)[C@]2(CO)[C@H](O)C[C@]3(C)C(=CC[C@@H]4[C@@]5(C)CC[C@H](O[C@@H]6O[C@H](C(=O)O)[C@@H](O[C@@H]7OC[C@@H](O)[C@H](O)[C@H]7O)[C@H](O)[C@H]6O[C@@H]6OC[C@@H](O)[C@H](O)[C@H]6O)C(C)(C)[C@@H]5CC[C@]43C)[C@@H]2CC1(C)C` [PAVIOSIDEF]: the IC50 in the experiment on J774 is 2.8 µg/mL (≈ 2.65 µM); with WEHI-164, 2.3 µg/mL (≈ 2.18 µM).

In the case of `C/C=C(\C)C(=O)O[C@H]1[C@H](OC(C)=O)[C@]2(CO)[C@H](O)C[C@]3(C)C(=CC[C@@H]4[C@@]5(C)CC[C@H](O[C@@H]6O[C@H](C(=O)O)[C@@H](O[C@@H]7OC[C@@H](O)[C@H](O)[C@H]7O)[C@H](O)[C@H]6O[C@@H]6OC[C@@H](O)[C@H](O)[C@H]6O)[C@](C)(CO)[C@@H]5CC[C@]43C)[C@@H]2CC1(C)C` [PAVIOSIDEG], the IC50 was determined as 3.6 µg/mL (≈ 3.36 µM) in the experiment on J774 and 3.5 µg/mL (≈ 3.27 µM) in the experiment on WEHI-164.

As for `C/C=C(/C)C(=O)O[C@H]1[C@H](OC(C)=O)[C@]2(CO)[C@H](O)C[C@]3(C)C(=CC[C@@H]4[C@@]5(C)CC[C@H](O[C@@H]6O[C@H](C(=O)O)[C@@H](O[C@@H]7OC[C@@H](O)[C@H](O)[C@H]7O)[C@H](O)[C@H]6O[C@@H]6OC[C@@H](O)[C@H](O)[C@H]6O)[C@](C)(CO)[C@@H]5CC[C@]43C)[C@@H]2CC1(C)C` [PAVIOSIDEH], the IC50 with J774 was 3.5 µg/mL (≈ 3.27 µM); in the experiment with WEHI-164 it was 3.2 µg/mL (≈ 2.99 µM).
